# Assay results taken from article PMC8482496 (ACS Omega, 2021).
# What was measured:
# [1] = target: T1, S. aureus ThrRS (Staphylococcus aureus, UniProt Q2FXP7); test: In vitro aminoacylation assay; format: biochemical; conditions: read-out: inhibition of S. aureus ThrRS
# T1 sequence (Q2FXP7 1-645): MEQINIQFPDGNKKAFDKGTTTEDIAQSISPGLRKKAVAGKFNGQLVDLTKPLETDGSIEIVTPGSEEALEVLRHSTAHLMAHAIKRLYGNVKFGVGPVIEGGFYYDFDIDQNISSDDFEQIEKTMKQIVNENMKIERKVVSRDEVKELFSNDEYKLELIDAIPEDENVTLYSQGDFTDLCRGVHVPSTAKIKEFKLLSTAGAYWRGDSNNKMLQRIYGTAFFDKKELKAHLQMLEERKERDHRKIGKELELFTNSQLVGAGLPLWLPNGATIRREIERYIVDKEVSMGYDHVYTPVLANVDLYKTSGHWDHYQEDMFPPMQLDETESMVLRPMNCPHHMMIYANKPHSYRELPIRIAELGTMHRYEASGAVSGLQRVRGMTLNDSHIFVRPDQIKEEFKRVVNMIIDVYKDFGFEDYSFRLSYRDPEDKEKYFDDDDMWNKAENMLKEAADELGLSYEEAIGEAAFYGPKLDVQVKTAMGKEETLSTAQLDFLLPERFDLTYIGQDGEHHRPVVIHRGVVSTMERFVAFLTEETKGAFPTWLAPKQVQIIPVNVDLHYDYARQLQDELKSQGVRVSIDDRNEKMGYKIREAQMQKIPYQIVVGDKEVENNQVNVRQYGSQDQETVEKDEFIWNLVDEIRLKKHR
# Outline: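 S. aureus ThrRS expressed in E. coli BL21(DE3)pLysS (0.25 mM IPTG, 3 h, 37 °C), purified on DEAE then heparin columns. Started with 10 mM ATP; 10 min, 37 °C; TCA-precipitated on filters, scintillation-counted; at least duplicates.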
# [2] = MTT assay, cytotoxicity; format: cell-based, human; conditions: human, HEK293 cells
# Outline: (§1)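 HEK293 cells kept in DMEM with 10% FBS plus penicillin/streptomycin, 37 °C, 5% CO2. Seeded at 2 × 10^5 cells/mL and grown 24 h, then exposed 72 h to test compound in DMSO (final DMSO below 0.5%) at various concentrations. MTT (5 mg/mL solution) added for 4 h; formazan dissolved in DMSO, A540 read; viability expressed as percent of untreated control cells.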
# [3] = system: HEK293 cells; test: MTT assay, cytotoxicity; format: cell-based, human; conditions: at a concentration of 100 μM; 72 h
# Outline: as §1
inhibition at 100 µM [1],SMILES,EC50 at 72 h [2],decrease of the growth of HEK293 cells [3],cytotoxicity toward HEK293 [3]
78.6%,"Cc1cc(I)ccc1N1C(=O)CC(Sc2ncccc2C(=O)O)C1=O (stereo not drawn) [compound 11, 2-[1-(4-iodo-2-methyl-phenyl)-2,5-dioxo-pyrrolidin-3-ylsulfanyl]-nicotinic acid]",> 100 µM,30%,
85.6%,"Cc1ccc([N+](=O)[O-])cc1NC(=O)COc1ccccc1C(C)(C)C [compound 2, 2-(2-tert-butyl-phenoxy)-N-(2-methyl-5-nitro-phenyl)-acetamide]",,,not cytotoxic
78.3%,"CCOC(=O)c1c(-c2ccc(Cl)cc2)csc1NC(=O)CN1CC(C)OC(C)C1 (stereo not drawn) [compound 8, 4-(4-chloro-phenyl)-2-[2-(2,6-dimethyl-morpholin-4-yl)-acetylamino]-thiophene-3-carboxylic acid ethyl ester]",,,not cytotoxic
88.5%,"COc1ccc(C(=O)CSc2nc3ccc([N+](=O)[O-])cc3s2)cc1 [compound 1, 1-(4-methoxy-phenyl)-2-(6-nitro-benzothiazol-2-ylsulfanyl)-ethanone]",,,not cytotoxic
